Assay results from ChEMBL document CHEMBL1795252, “New class azaphilone produced by a marine fish-derived Chaetomium globosum. The stereochemistry and biological activities” (Bioorg Med Chem, 2011).

Legend:
Format in all cases: functional, cell-based
[1] = test system: KB; experiment: Cytotoxicity against human KB cells after 72 hrs by MTT assay
Procedure, shortened: (§1)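 Cells grown in Eagle's MEM with 10% fetal calf serum at 37 °C, 5% CO2. Test material dissolved in DMSO (10 mM stock), diluted in medium to 200, 20 and 2 µM working solutions, combined with cell suspension (1 × 10^5 cells/ml). Incubated 72 h at 37 °C, MTT labeling, formazan dissolved in 20% SDS/0.1 N HCl, absorbance 540 nm. Growth as % of untreated control; triplicate assays; IC50 from semilog plots of averaged data.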

[2] = test system: HL-60; experiment: Cytotoxicity against human HL60 cells after 72 hrs by MTT assay; conditions: HL-60, 72 h; procedure, shortened: as §1
[3] = test system: P388; experiment: Cytotoxicity against mouse P388 cells after 72 hrs by MTT assay; conditions: P388, 72 h; procedure, shortened: as §1
[4] = test system: L1210; experiment: Cytotoxicity against mouse L1210 cells after 72 hrs by MTT assay; conditions: L1210, 72 h; procedure, shortened: as §1

| Compound | IC50 [1] | IC50 [2] | IC50 [3] | IC50 [4] |
| --- | --- | --- | --- | --- |
| C/C=C(\C)C(=O)C[C@H]1C2=COC(/C=C/[C@@H](C)[C@@H](C)O)=CC2=C(Cl)C(=O)[C@@]1(C)O [CHAETOMUGILIN I] | 2300 nM | 1100 nM | 1100 nM | 1900 nM |
| C/C=C(\Cl)C(=O)[C@@](C)(O)[C@H]1CC(=O)C(C)=C2C=C(/C=C/[C@@H](C)[C@@H](C)O)OC=C21 [CHAETOMUGILIN P] | 1800 nM | 1200 nM | 700 nM | 1500 nM |
| C[C@H](O)[C@@H](C)/C=C/C1=CC2=C(Cl)C(=O)[C@](C)(O)[C@@H](O)[C@@H]2CO1 [CHAETOMUGILIN R] | 67100 nM | 51800 nM | 32000 nM | 67100 nM |
| C/C=C(\C)C(=O)C[C@H]1C2=COC(/C=C/[C@H](C)[C@@H](C)O)=CC2=C(Cl)C(=O)[C@@]1(C)O | 1200 nM | 1000 nM |  | 1600 nM |
| O=c1[nH]cc(F)c(=O)[nH]1 [FLUOROURACIL] | 7700 nM | 2700 nM | 1700 nM | 1100 nM |
